Data on two compounds can be found in PMC7394305 (Journal for Immunotherapy of Cancer, 2020).

Read-outs that look alike come from different tables or passages of the source.

Data set [1] deals with MC38-OVA tumors. As to the kind of experiment: MC38-OVA syngeneic tumor model. In kind it is in vivo, mouse. The method, boiled down: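 C57BL/6 mice bore sc MC38-OVA (5×10^5 cells in PBS) and were randomised at 80–100 mm3. Anti-CD8 or rat IgG2b isotype was injected every 3 days. Mice also got oral test compound 50 mg/kg twice daily plus anti-PD-L1 10 mg/kg ip twice weekly. Tumor volume was tracked twice weekly.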

In data set [2] the test system is MC38-OVA tumors. As to the kind of experiment: Ex vivo stimulation cytokine flow cytometry of MC38-OVA tumors. Type of data set: in vivo, mouse. The following applies: for IFN-γ, TNF-α, IL-2, granzyme B and CD107a on CD8+ T cells: PMA/ionomycin ex vivo stimulation. A digest of the protocol:
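Dissociated MC38-OVA tumor cells were plated at 2–4e5 live cells/well in complete T cell medium. […] CD8+ T and NK cell cytokines and CD107a were then read by flow cytometry.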
Background: Flow cytometry measures light scatter and fluorescence of single cells or particles in a stream.

In data set [3] the test system is CD103+ DC. As to the kind of experiment: Pinocytosis assay. Type of data set: cell-based, mouse. The method, boiled down:
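1e6 iDCs were incubated with Alexa 488–ovalbumin (50 µg/mL final) in complete T cell medium for 30 min at 37°C, with 4°C as negative control. Cells were washed twice in ice-cold DPBS, kept chilled and analysed by flow cytometry.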

Data set [4] has as its system CD8+ T cells. Kind of data set: T cell IFNγ secretion assay. In kind it is cell-based, mouse. The following applies: for EC50: Mus musculus, T-cell.
Data set [5] deals with CD103+ DC. As to the kind of experiment: Analysis of antigen presentation. In kind it is cell-based, mouse.
Data set [6] concerns MC38 tumors. Kind of data set: Tumor immunophenotyping flow cytometry of MC38 tumors. In kind it is in vivo, mouse.
Data set [7] relates to tumor draining LN cells. As to the kind of experiment: ELISpot assay of tumor draining lymph node cells. Type of data set: in vivo, mouse. The following applies: combination with anti-PD-L1; MC38-OVA tumor-bearing mice.
The test system of data set [8] is monocyte-derived DCs. As to the kind of experiment: Antigen-specific priming of HLA-A*0201 Melan-A CD8+ T cells. In kind it is cell-based, human.
The subject of data set [9] is MC38 tumors. Kind of data set: Gene expression analysis of MC38 tumors. Type of data set: in vivo, mouse. As to conditions: 14 days treatment. The method, boiled down: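 Mice bearing sc MC38 tumors were treated with test compound for 14 days. Tumor gene expression was profiled with the NanoString Mouse PanCancer Immune Profiling Panel.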
Data set [10] deals with OT-1 CD8+ T cells. As to the kind of experiment: CD103+ DC co-culture with OT-1 CD8+ T cells. In kind it is cell-based, mouse.
The test system of data set [11] is CD103+ DC. As to the kind of experiment: CD103+ DC mouse bone marrow differentiation cultures. Type of data set: cell-based.
For data set [12], the system named is MCA205 tumors. As to the kind of experiment: MCA205 tumors in immunodeficient NSG mice. Type of data set: in vivo, mouse. The following applies: AZD4635 and anti-PD-L1 (D265A). A digest of the protocol: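 NSG mice got MCA205 cells sc (1×10^6 in PBS, right flank), with randomisation at 50–90 mm3. Treatment was oral test compound nanosuspension plus anti-PD-L1 (mIgG1 D265A, ip 10 mg/kg twice weekly). Tumor volume was measured twice weekly.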

Data set [13] has as its system OT-1 CD8+ T cells. As to the kind of experiment: Ex vivo CD103+ DC isolation and OT-I T cell co-culture. In kind it is in vivo, mouse. The following applies: CD103+ DC from TdLN of MC38-OVA mice.
Data set [14] concerns F4/80+ macrophages. As to the kind of experiment: Mouse macrophage assay. In kind it is cell-based. As to conditions: 10 µM NECA.
[15] abbreviates: whole ovalbumin protein, AZD4635+NECA.
[16] abbreviates: AZD4635 + NECA, dead MC38-OVA tumor cells.
Setting [17] is: 5 μM NECA, dead MC38-OVA tumor cells.
Where [18] appears, read: DC differentiated with 5 µM NECA, loaded with SIINFEKL peptide.

`Cc1cc(-c2nnc(N)nc2-c2ccc(F)cc2)cc(Cl)n1` [AZD4635]: in [1] (AZD4635 50 mg/kg twice daily with αPD-L1 10 mg/kg), the “tumor efficacy of combination” value is given as “appreciable beneficial combination effect”. Besides, the “antitumor activity after depletion of CD8 T cells” value in [1] (AZD4635+PD-L1 treatments, antimouse CD8 antibody) was “completely abrogated”. For the same compound, in data set [2] (combination with anti-PD-L1), the “NK cell IFN-γ production” value is reported as “minimal increase”; the “NK cell TNF-α production and CD107a expression” value is listed as “strong increase”; the “IFN-γ, TNF-α, IL-2, granzyme B and CD107a on CD8+ T cells” value is “most significantly increased”. Further, in data set [2] (single agent), the “IFN-γ, TNF-α, IL-2, granzyme B and CD107a on CD8+ T cells” value is “all enhanced”. The “rescue of fluorescent OVA uptake” value in [3] (AZD4635 3 µM with NECA) is “almost to levels in untreated control”. Also, in data set [4] (read-out: EC50 restoration of IFN-γ secretion, 0.1 µM NECA), the EC50 was 53 nM. In data set [4] (read-out: EC50 restoration of IFN-γ secretion, 1 µM NECA), the EC50 came to 598 nM. Moreover, the “restoration of IFN-γ secretion” value in [4] (in presence of NECA) was “back to baseline levels”. Further, the “rescue of antigen presentation compared with NECA treatment” value in data set [5] (SIINFEKL pulsed cultures, AZD4635 3 µM + NECA) is given as “twofold”. In addition, in data set [5] (setting [15]), the “antigen presentation level versus untreated CD103+ DCs” value was “restored to a level comparable to untreated” and the “increase of antigen presentation compared with NECA” value was “nearly fivefold”. For the same compound, in data set [6] (14 days, single agent), the “MHCII and CD86 expression on CD11c+ DCs and F4/80+ macrophages” value is on record as “increased expression”; the “intratumoral frequencies of DCs and macrophages” value is “did not increase”. Also, in [6] (in combination with anti-PD-L1), the “frequency of infiltrating CD8+ cytotoxic lymphocytes compared with vehicle” value is “significantly increased”. In [7], the “IFN-γ response to OVA and p15E peptides” value is reported as “Strong activation of IFN-γ”. Also, the “Melan-A26-35 tetramer positive CD8+ T cells” value in data set [8] (5 µM NECA, AZD4635 3 µM where given, tabulated, 4 donors, no NECA 32%) came to 16%. The “expression of genes associated with immune activation relative to vehicle” value in data set [9] is “upregulated expression”. Besides, in [10] (AZD4635 + NECA, SIINFEKL peptide), the “restoration of CD107a and IFN-γ” value is reported as “comparable to untreated cells”. For the same compound, in [10] (setting [16]), the “CD107a response relative to responses elicited by untreated cells” value was 87% and the “IFN-γ response compared with untreated cells” value is given as “not statistically different”. For the same compound, in [11] (3 µM AZD4635 then NECA), the “differentiation into CD103+ DC” value is given as “able to differentiate into CD103^+ DC efficiently”. Moreover, the “antitumor activity in immunodeficient mice” value in [12] was “completely abrogated”. In addition, the “proliferation of OT-1 CD8+ T cells” value in [13] (anti-PD-L1+AZD4635 combination) stood at 53%. The “proliferation of OT-1 CD8+ T cells” value in data set [13] (single agent, vehicle 5.8%) is listed as 28%.

Consider `CCNC(=O)[C@H]1O[C@@H](n2cnc3c(N)ncnc32)[C@H](O)[C@@H]1O` [NECA, 5′-(N-ethylcarboxamido) adenosine], for which the “reduction of fluorescent OVA uptake” value in [3] (NECA 5 µM) is ~50%. Besides, the “suppression of IFN-γ secretion” value in [4] (1 µM NECA, CD3/CD28 beads) came to 80%. The “antigen presentation compared with untreated CD103+ DC” value in [5] (SIINFEKL pulsed cultures, NECA 5 µM) is on record as “less than a third”. For the same compound, in [5] (whole ovalbumin protein, NECA 5 µM), the “antigen presentation compared with untreated cells” value is listed as “a log-fold reduced”. In addition, in data set [8], the “Melan-A26-35 tetramer positive CD8+ T cells” value was 2.5%. Also, in [8] (5 µM NECA), the “reduction of cross-priming function of DCs” value is reported as “greater than 90%”. Also, in data set [10] (setting [17]), the “reduction of CD107a response” value came to 75% and the “reduction of IFN-γ response” value was 75%. Besides, in [10] (setting [18]), the “reduction of CD107a expression by OT-1 CD8+ T cells” value was determined as 72% and the “reduction of IFN-γ secretion by OT-1 CD8+ T cells” value was 60%. Moreover, the “suppression of MHCII expression relative to DMSO-treated controls” value in data set [14] is on record as > 90%. In data set [11] (5 µM NECA, untreated 80%), the “CD103+ cells” value came to 57%.
